One data set is filed under the species Mus musculus. The data set is described as follows: Potency ratio as the ratio of IC50 of DMXXA against murine macrophages to that of the IC50 against murine macrophages. It counts as ADME.
Data set [1] has as its system C13. Kind of data set: In vitro cytotoxicity against C13 tumor cell line. It counts as functional, cell-based. Particulars: Homo sapiens. In outline: (§1)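 Cisplatin-resistant C13* human ovarian adenocarcinoma cells, kept in RPMI 1640 with 10% heat-inactivated FCS and 2 mM L-glutamine, seeded and treated 24 h later with graded concentrations for 24 h. Viability by MTT (4 h, 37 °C; DMSO solubilization; 570 nm, reference 630 nm). IC50 with 95% confidence limits by Litchfield–Wilcoxon; three experiments in triplicate.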

Data set [2] is described as follows: Compound was tested for toxicity induced in murine macrophage. Particulars: Mus musculus. In outline: (§2)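 Resident mouse peritoneal cells recovered by PBS–heparin (10 U/mL) lavage, adhered 2 h at 37 °C in RPMI 1640 + 5% FCS. Macrophages plated at 1 × 10⁴/well with graded drug concentrations for 24 h (triplicate wells). C13* cells (2 × 10³/well) then added, cocultured 24 h, MTT read-out. Specific cytotoxicity = [OD(macrophages+C13*) − OD(macrophages)]/OD(C13*). IC50 with 95% limits by Litchfield–Wilcoxon.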

The species entered for a further data set is Homo sapiens. The data set is described as follows: Potency ratio as the ratio of IC50 of DMXXA against human monocytes to that of the IC50 against human monocytes. It counts as ADME.
The nature of data set [3]: Potency ratio against macrophages. It counts as ADME.
Data set [4] can be described thus: Compound was tested for toxicity induced in human monocyte. In outline:
(§3)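 Adherent human peripheral blood mononuclear cells (Ficoll-isolated, 2 h adhesion at 37 °C, nonadherent cells washed off) exposed 24 h to 25, 50, 100 μM test agent, triplicate wells per dose. Medium then replaced with C13* ovarian carcinoma cells (2 × 10³/well), cocultured 24 h, lysis read by MTT. IC50 with 95% confidence limits by Litchfield–Wilcoxon; three experiments in triplicate.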

Data set [5] can be described thus: Compound was tested for toxicity induced in human monocyte; b indicates Not detected. In outline: as §3
Data set [6] relates to C13. The data set is described as follows: In vitro cytotoxicity against C13 tumor cell line; Not detected. It counts as functional, cell-based, Homo sapiens. The method, boiled down:
as §1

The nature of data set [7]: Compound was tested for toxicity induced in murine macrophage; b indicates Not detected. Particulars: mouse. In outline:
as §2

By IC50 is commonly meant the point on the concentration scale where inhibition reaches its midpoint. A higher IC50 goes with lower potency.

Regarding `COC(=O)Cc1cccc2c(=O)c3ccc4c(c3oc12)CC(C)(C)O4`, the results for the Potency ratio (in the data set filed under Mus musculus; in the data set listed under Homo sapiens; in [3]) were 1, 1.8 and 2.7, respectively. The IC50 with C13 [1] is 549 µM; in [2], 201 µM; in data set [4] it was 73.7 µM.

With `COC(=O)Cc1cccc2c(=O)c3ccc4oc(C)cc4c3oc12`, in the data set filed under Mus musculus, the Potency ratio is 2.6. Moreover, the half-maximal inhibitory concentration (IC50) in data set [2] is 80.9 µM; in data set [5], “Not detected”; in the data set on C13 [6], “Not detected”.

For the compound `CC1(C)CCc2c(ccc3c(=O)c4cccc(CC(=O)O)c4oc23)O1`, the Potency ratio amounted to 2.9 in the data set filed under Mus musculus, 1.2 in the data set listed under Homo sapiens and 0.7 in data set [3]. In addition, the IC50 in data set [2] is 71.5 µM; in [4], 108 µM; in the data set on C13 [6], “Not detected”.

With `COC(=O)Cc1cccc2c(=O)c3ccc(OCC=C(C)C)c(C)c3oc12`, the Potency ratio in the data set listed under Mus musculus worked out at 1; in the data set listed under Homo sapiens it was 1.8; in data set [3], 3. Moreover, the 50% inhibitory concentration (IC50) was found to be 702 µM in the data set with C13 [1], 224 µM in data set [2] and 73.6 µM in data set [4].

With `C=C(C)COc1ccc2c(=O)c3cccc(CC(=O)O)c3oc2c1C`, the Potency ratio in the data set filed under Mus musculus is reported as 2.7; in the data set filed under Homo sapiens it was 1.6; in data set [3] it was 0.9. Also, the concentration for half-maximal inhibition (IC50) with C13 [1] turned out to be 443 µM; in data set [2], 77.3 µM; in [4] it was 86.2 µM.

As to `Cc1ccc2c(=O)c3cccc(CC(=O)O)c3oc2c1C` [VADIMEZAN], the IC50 with C13 [1] is 615 µM; in data set [2] it was 211 µM; in data set [4], 135 µM.

For `C=CCOc1ccc2c(=O)c3cccc(CC(=O)OC)c3oc2c1`, the results for the Potency ratio (in the data set filed under Mus musculus; in the data set listed under Homo sapiens; in data set [3]) were 3.4, 0.8 and 0.5, respectively. Also, the IC50 is 509 µM in the data set with C13 [1], 61.6 µM in data set [2] and 114 µM in data set [4].

For `Cc1cc2c(ccc3c(=O)c4cccc(CC(=O)O)c4oc32)o1`, the Potency ratio in the data set filed under Mus musculus stood at 5. The IC50 in [2] was 42 µM; in data set [5], “Not detected”; in the data set with C13 [6], “Not detected”.

In the case of `C#CCOc1ccc2c(=O)c3cccc(CC(=O)OC)c3oc2c1C`, in the data set listed under Mus musculus, the Potency ratio amounted to 0.6. Moreover, the IC50 was 410 µM in the data set with C13 [1], 372 µM in data set [2] and “Not detected” in data set [5].

`C=C(C)COc1ccc2c(=O)c3cccc(CC(=O)OC)c3oc2c1C`: the half-inhibitory concentration (IC50) is 488 µM in the data set with C13 [1] and 84.6 µM in data set [4]. For the same compound, in data set [7], the Potency ratio result is “Not detected”.

As for `CC1(C)C=Cc2c(ccc3c(=O)c4cccc(CC(=O)O)c4oc23)O1`, the Potency ratio was 4.7 in the data set listed under Mus musculus, 0.5 in the data set filed under Homo sapiens and 0.2 in data set [3]. Further, the half-inhibitory concentration (IC50) in the data set on C13 [1] stood at 726 µM; in [2] it was 45.1 µM; in data set [4] it was 259 µM.

In the case of `COC(=O)Cc1cccc2c(=O)c3ccc4c(c3oc12)C=CC(C)(C)O4`, the Potency ratio in the data set listed under Mus musculus was found to be 6.9; in the data set filed under Homo sapiens, 2.5; in [3] it was 0.6. Also, the IC50 in data set [2] is 30.5 µM; in data set [4] it was 53.5 µM; in the data set with C13 [6], “Not detected”.

As for `COC(=O)Cc1cccc2c(=O)c3ccc4c(c3oc12)CC(C)O4` (stereo not drawn), the Potency ratio in the data set filed under Mus musculus turned out to be 2.5; in the data set filed under Homo sapiens it was 2; in data set [3], 1.2. Also, the 50% inhibitory concentration (IC50) was 82.8 µM in [2], 67.3 µM in [4] and “Not detected” with C13 [6].

As to `C=CCOc1ccc2c(=O)c3cccc(CC(=O)O)c3oc2c1`, the Potency ratio in the data set filed under Mus musculus is reported as 1. For the same compound, the IC50 with C13 [1] is 510 µM; in data set [2] it was 218 µM; in [5], “Not detected”.

Consider `CC(C)=CCOc1ccc2c(=O)c3cccc(CC(=O)O)c3oc2c1`, for which the Potency ratio in the data set listed under Mus musculus was 0.8; in the data set filed under Homo sapiens, 2.1; in data set [3], 4.1. The IC50 in the data set on C13 [1] was 626 µM; in [2], 264 µM; in data set [4], 64.2 µM.

Turning to `CC1(C)Cc2c(ccc3c(=O)c4cccc(CC(=O)O)c4oc23)O1`, the Potency ratio stood at 0.9 in the data set filed under Mus musculus, 0.8 in the data set listed under Homo sapiens and 1.3 in data set [3]. Further, the IC50 worked out at 604 µM in the data set with C13 [1], 220 µM in data set [2] and 172 µM in data set [4].

With `CC1Cc2c(ccc3c(=O)c4cccc(CC(=O)O)c4oc23)O1` (stereo not drawn), the Potency ratio in the data set listed under Mus musculus is on record as 1.3; in the data set filed under Homo sapiens it was 0.7; in data set [3], 0.9. Besides, the IC50 was 711 µM with C13 [1], 157 µM in data set [2] and 178 µM in data set [4].

(Values after ChEMBL document CHEMBL1135640, “Synthesis and antitumor activity of new derivatives of xanthen-9-one-4-acetic acid” (J Med Chem, 2002).)
